Values joined by “and” are separate entries in the source; they are usually repeats but may differ in a detail not shown here. Equal values may be shown once.
Test system: HEK-293T
Assay: Multiplex assay against HEK293T
Assay type: toxicity, cell-based
Settings: human, number of replicates 2
Outline: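 On a CQ1 microscope at 37°C and 5% CO2, live cells were imaged after compound addition. They had been stained at seeding with Hoechst33342, BioTracker Green Microtubule Cytoskeleton Dye, MitoTracker Red and Annexin V Alexa Fluor 680. CellPathfinder machine-learning gating assigned cells to Hoechst high-intensity objects or normal cells, normal cells to healthy, pyknosed or fragmented nuclei, and pyknosed cells to mitotic or apoptotic. Tubulin, mitochondrial-mass and membrane-permeability phenotypes are per cents of healthy-nucleus cells.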

[1] = 12 h, 1 µM, compound concentration 1 uM
[2] = 12 h, 10 µM, compound concentration 10 uM
[3] = 24 h, 1 µM, compound concentration 1 uM
[4] = 24 h, 10 µM, compound concentration 10 uM
[5] = 48 h, 1 µM, compound concentration 1 uM
[6] = 48 h, 10 µM, compound concentration 10 uM

CN[C@@H]1CC[C@@H](c2ccc(Cl)c(Cl)c2)c2ccccc21.Cl
Population Apoptotic (%) [1]: 46% and 42%
Population Fragmented Nuclei (%) [1]: 2% and 3%
Population Healthy Nuclei (%) [1]: 84%
Population Hoechst High Intensity Objects (%) [1]: 8% and 7%
Population Membrane Permeable-Phenotype (%) [1]: 3%
Population Mitochondria Different-Phenotype (%) [1]: 21% and 16%
Population Mitotic Cells (%) [1]: 53% and 57%
Population Normal (%) [1]: 91% and 92%
Population Pyknosed Nuclei (%) [1]: 12% and 11%
Population Tubulin-Different-Phenotype (%) [1]: 68% and 66%
Population Apoptotic (%) [2]: 57% and 46%
Population Fragmented Nuclei (%) [2]: 3% and 1%
Population Healthy Nuclei (%) [2]: 81% and 80%
Population Hoechst High Intensity Objects (%) [2]: 6%
Population Membrane Permeable-Phenotype (%) [2]: 1% and 3%
Population Mitochondria Different-Phenotype (%) [2]: 48% and 54%
Population Mitotic Cells (%) [2]: 42% and 53%
Population Normal (%) [2]: 93%
Population Pyknosed Nuclei (%) [2]: 15% and 17%
Population Tubulin-Different-Phenotype (%) [2]: 96%
Population Apoptotic (%) [3]: 41% and 38%
Population Fragmented Nuclei (%) [3]: 3% and 4%
Population Healthy Nuclei (%) [3]: 88%
Population Hoechst High Intensity Objects (%) [3]: 8%
Population Membrane Permeable-Phenotype (%) [3]: 3% and 2%
Population Mitochondria Different-Phenotype (%) [3]: 10%
Population Mitotic Cells (%) [3]: 58% and 61%
Population Normal (%) [3]: 91%
Population Pyknosed Nuclei (%) [3]: 8% and 7%
Population Tubulin-Different-Phenotype (%) [3]: 42% and 45%
Population Apoptotic (%) [4]: 66% and 59%
Population Fragmented Nuclei (%) [4]: 4% and 2%
Population Healthy Nuclei (%) [4]: 78% and 81%
Population Hoechst High Intensity Objects (%) [4]: 7% and 11%
Population Membrane Permeable-Phenotype (%) [4]: 2%
Population Mitochondria Different-Phenotype (%) [4]: 63% and 59%
Population Mitotic Cells (%) [4]: 33% and 40%
Population Normal (%) [4]: 92% and 88%
Population Pyknosed Nuclei (%) [4]: 16% and 15%
Population Tubulin-Different-Phenotype (%) [4]: 94%
Population Apoptotic (%) [5]: 14% and 15%
Population Fragmented Nuclei (%) [5]: 11% and 10%
Population Healthy Nuclei (%) [5]: 84% and 86%
Population Hoechst High Intensity Objects (%) [5]: 10% and 9%
Population Membrane Permeable-Phenotype (%) [5]: 4%
Population Mitochondria Different-Phenotype (%) [5]: 1%
Population Mitotic Cells (%) [5]: 85% and 84%
Population Normal (%) [5]: 89% and 90%
Population Pyknosed Nuclei (%) [5]: 3%
Population Tubulin-Different-Phenotype (%) [5]: 18% and 23%
Population Apoptotic (%) [6]: 58% and 75%
Population Fragmented Nuclei (%) [6]: 5%
Population Healthy Nuclei (%) [6]: 84% and 83%
Population Hoechst High Intensity Objects (%) [6]: 8% and 13%
Population Membrane Permeable-Phenotype (%) [6]: 2% and 3%
Population Mitochondria Different-Phenotype (%) [6]: 29% and 34%
Population Mitotic Cells (%) [6]: 41% and 24%
Population Normal (%) [6]: 91% and 86%
Population Pyknosed Nuclei (%) [6]: 9% and 11%
Population Tubulin-Different-Phenotype (%) [6]: 76% and 87%

COCCN1CCN(CCn2ccc(Nc3ncc4c(n3)-c3c(nn(C)c3-c3ccccc3)C[C@H]4C)n2)CC1
Population Apoptotic (%) [1]: 55% and 57%
Population Fragmented Nuclei (%) [1]: 2% and 5%
Population Healthy Nuclei (%) [1]: 86% and 79%
Population Hoechst High Intensity Objects (%) [1]: 14% and 13%
Population Membrane Permeable-Phenotype (%) [1]: 3%
Population Mitochondria Different-Phenotype (%) [1]: 44% and 55%
Population Mitotic Cells (%) [1]: 44% and 42%
Population Normal (%) [1]: 85% and 86%
Population Pyknosed Nuclei (%) [1]: 11% and 15%
Population Tubulin-Different-Phenotype (%) [1]: 73% and 85%
Total Cell Count [1]: 402 and 361
Population Apoptotic (%) [2]: 66% and 76%
Population Fragmented Nuclei (%) [2]: 5%
Population Healthy Nuclei (%) [2]: 76% and 78%
Population Hoechst High Intensity Objects (%) [2]: 21% and 20%
Population Membrane Permeable-Phenotype (%) [2]: 2%
Population Mitochondria Different-Phenotype (%) [2]: 65% and 76%
Population Mitotic Cells (%) [2]: 33% and 23%
Population Normal (%) [2]: 78% and 79%
Population Pyknosed Nuclei (%) [2]: 18% and 16%
Population Tubulin-Different-Phenotype (%) [2]: 94% and 95%
Total Cell Count [2]: 332 and 297
Population Apoptotic (%) [3]: 48% and 64%
Population Fragmented Nuclei (%) [3]: 7% and 3%
Population Healthy Nuclei (%) [3]: 86% and 90%
Population Hoechst High Intensity Objects (%) [3]: 15% and 17%
Population Membrane Permeable-Phenotype (%) [3]: 1% and 2%
Population Mitochondria Different-Phenotype (%) [3]: 30% and 33%
Population Mitotic Cells (%) [3]: 52% and 35%
Population Normal (%) [3]: 84% and 82%
Population Pyknosed Nuclei (%) [3]: 6%
Population Tubulin-Different-Phenotype (%) [3]: 74% and 75%
Total Cell Count [3]: 473 and 331
Population Apoptotic (%) [4]: 71% and 78%
Population Fragmented Nuclei (%) [4]: 5% and 2%
Population Healthy Nuclei (%) [4]: 72% and 83%
Population Hoechst High Intensity Objects (%) [4]: 25% and 24%
Population Membrane Permeable-Phenotype (%) [4]: 1% and 2%
Population Mitochondria Different-Phenotype (%) [4]: 71% and 75%
Population Mitotic Cells (%) [4]: 28% and 21%
Population Normal (%) [4]: 74% and 75%
Population Pyknosed Nuclei (%) [4]: 22% and 14%
Population Tubulin-Different-Phenotype (%) [4]: 90% and 92%
Total Cell Count [4]: 250 and 217
Population Apoptotic (%) [5]: 73% and 30%
Population Fragmented Nuclei (%) [5]: 12% and 8%
Population Healthy Nuclei (%) [5]: 84% and 87%
Population Hoechst High Intensity Objects (%) [5]: 27% and 18%
Population Membrane Permeable-Phenotype (%) [5]: 4% and 2%
Population Mitochondria Different-Phenotype (%) [5]: 5% and 10%
Population Mitotic Cells (%) [5]: 26% and 70%
Population Normal (%) [5]: 72% and 81%
Population Pyknosed Nuclei (%) [5]: 3% and 4%
Population Tubulin-Different-Phenotype (%) [5]: 63% and 68%
Total Cell Count [5]: 864 and 570
Population Apoptotic (%) [6]: 66%
Population Fragmented Nuclei (%) [6]: 7% and 6%
Population Healthy Nuclei (%) [6]: 89% and 82%
Population Hoechst High Intensity Objects (%) [6]: 24% and 20%
Population Membrane Permeable-Phenotype (%) [6]: 0% and 4%
Population Mitochondria Different-Phenotype (%) [6]: 49% and 51%
Population Mitotic Cells (%) [6]: 33%
Population Normal (%) [6]: 75% and 79%
Population Pyknosed Nuclei (%) [6]: 3% and 10%
Population Tubulin-Different-Phenotype (%) [6]: 86% and 82%
Total Cell Count [6]: 245 and 220

Reference: ChEMBL document CHEMBL5303300, “EUbOPEN Chemogenomics Library - Multiplex” (2023)
